We go through 20 compounds from ChEMBL document CHEMBL1142889, “Synthesis and anticancer activity of a novel class of flavonoids: 2,4-diarylchromane[4,3-d]-delta(1,9b)-1,2,3-thiadiazolines” (Eur J Med Chem, 2007).

The term IC50 denotes the midpoint of a concentration-inhibition curve. What is called inhibition in vivo is the share of the control response that was lost under treatment.

In brackets after ≈: the same amount, converted by molar mass.

The subject of assay [1] is Bel-7402. Kind of assay: Antiproliferative activity against Bel7402 cells after 72 hrs by MTT assay. It is filed as functional, cell-based. To be noted: Homo sapiens, Bel-7402, 72 h. The essentials: (§1)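 Cells were exposed to compound for 72 h. MTT in RPMI-1640 was then added and incubated for a further 4 h at 37 °C. Three replicate wells were used per point. IC50 for cell-viability inhibition was calculated from three independent experiments.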

Assay [2] is described as follows: Antiproliferative activity against ECA109 cells after 72 hrs by MTT assay. It is filed as functional, cell-based. To be noted: Homo sapiens, ECa-109, 72 h. The essentials: as §1
Background: Formazan colour is commonly taken as a measure of viable cells.

In assay [3] the test system is PC-3. Kind of assay: Antiproliferative activity against PC3 cells after 72 hrs by MTT assay. It counts as functional, cell-based. As to conditions: Homo sapiens, PC-3, 72 h. The method, boiled down: as §1
Assay [4] deals with MCF7. Kind of assay: Antiproliferative activity against MCF7 cells after 72 hrs by MTT assay. It counts as functional, cell-based. As to conditions: Homo sapiens, MCF7, 72 h. The method, boiled down: as §1
For assay [5], the system named is HL-60. Kind of assay: Antiproliferative activity against HL60 cells after 72 hrs by MTT assay. It counts as functional, cell-based. To be noted: Homo sapiens, HL-60, 72 h. The essentials: as §1
The subject of assay [6] is A549. The experiment in a line: Antiproliferative activity against A549 cells after 72 hrs by MTT assay. It is filed as functional, cell-based. To be noted: Homo sapiens, A549, 72 h. The method, boiled down:
as §1

In assay [7] the test system is CCRF S-180. The experiment in a line: Antitumor activity against S180 cells inoculated in ICR mouse assessed as inhibition at 50 mg/kg, ip after 8 days relative to control. More on the design: scale not given: the % may be the effect or the level left. As to conditions: route intraperitoneal.
The test system of assay [8] is HL-60. Kind of assay: Induction of apoptosis in HL60 cells assessed as DNA fragmentation at 0.5 ug/mL after 48 hrs by flow cytometry. It counts as functional, Homo sapiens. The essentials: (§2)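 HL-60 cells in exponential growth were treated for 48 h. They were washed twice in PBS and fixed in 70% ethanol at −20 °C. Cells were then RNase-treated for 1 h at 37 °C and stained with propidium iodide for 30 min at 4 °C. DNA content of 2 × 10⁴ cells was read by flow cytometry, and the sub-G0/G1 fraction was taken as apoptotic.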

Assay [9] has as its system HL-60. Kind of assay: Induction of apoptosis in HL60 cells assessed as DNA fragmentation at 1.0 ug/mL after 48 hrs by flow cytometry. It is filed as functional, Homo sapiens. The essentials:
as §2

Assay [10] concerns HL-60. Kind of assay: Induction of apoptosis in HL60 cells assessed as DNA fragmentation at 2 ug/mL after 48 hrs by flow cytometry. It counts as functional, Homo sapiens. The method, boiled down: as §2
A general note: In flow cytometry, cells or beads pass a laser one at a time.

Assay [11] relates to CCRF S-180. The experiment in a line: Antitumor activity against S180 cells inoculated in ICR mouse assessed as tumor weight at 80 mg/kg, ip after 8 days. It counts as functional. As to conditions: route intraperitoneal. The essentials: (§3)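 S180 sarcoma was first passaged in mice for 7 days, then 2.5 × 10⁶ viable cells/mouse were injected s.c. into the armpit of female ICR mice. Compound was given i.p. once daily for 7 consecutive days, starting 24 h after inoculation. Group sizes were 10, or 20 for the saline control. Cyclophosphamide 50.0 mg/kg was the positive control. On day 8 tumors were excised and weighed, and inhibition = (C − T)/C × 100 using mean tumor weights.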

In assay [12] the test system is CCRF S-180. The experiment in a line: Antitumor activity against S180 cells inoculated in ICR mouse assessed as inhibition at 80 mg/kg, ip after 8 days relative to control. To be noted: CCRF S-180, ip, 192 h, route intraperitoneal. It counts as functional. The essentials: as §3

On to `CCOC12SN(c3ccc([N+](=O)[O-])cc3Cl)N=C1c1c(OC)cc(OC)c(Cl)c1OC2(OCC)c1ccc(C)cc1` (racemic), for which the IC50 is above 50 µg/mL in assay [1]; 7.3 µg/mL (≈ 11.8 µM) in assay [2]; 7.3 µg/mL (≈ 11.8 µM) in assay [3]; above 25 µg/mL in assay [4]; 16.8 µg/mL (≈ 27.1 µM) in assay [5]; above 50 µg/mL in assay [6].

Regarding `O=C1CC(c2ccccc2)Oc2ccccc21` (stereo not given) [FLAVANONE], the IC50 was above 50 µg/mL in [1]; 27.7 µg/mL (≈ 124 µM) in [2]; 16.6 µg/mL (≈ 74 µM) in assay [3]; above 25 µg/mL in assay [4]; 3.4 µg/mL (≈ 15.2 µM) in [5]; 14.2 µg/mL (≈ 63.3 µM) in assay [6].

Turning to `CCOC12SN(c3ccc([N+](=O)[O-])cc3Cl)N=C1c1cc(C)ccc1OC2(OCC)c1ccc(Cl)cc1` (racemic), the 50% inhibitory concentration (IC50) in [1] was 18.6 µg/mL (≈ 33.2 µM); in assay [2] it was 14.8 µg/mL (≈ 26.4 µM); in assay [3], above 50 µg/mL; in [4] it was above 25 µg/mL; in [5], above 25 µg/mL; in assay [6] it was 7.8 µg/mL (≈ 13.9 µM).

On to `CCOC12SN(c3ccc(S(C)(=O)=O)cc3Cl)N=C1c1c(OC)cc(OC)c(Cl)c1OC2(OCC)c1ccc(Cl)cc1` (racemic), for which the IC50 in [1] was 24.8 µg/mL (≈ 36.8 µM); in assay [2] it was 20.1 µg/mL (≈ 29.8 µM); in [3] it was above 50 µg/mL; in assay [4], 12.6 µg/mL (≈ 18.7 µM); in [5], 5.6 µg/mL (≈ 8.31 µM); in assay [6], 14.5 µg/mL (≈ 21.5 µM).

On to `CCOC12SN(c3ccc(S(C)(=O)=O)cc3Cl)N=C1c1cc(C)ccc1OC2(OCC)c1ccc(OC)cc1` (racemic), for which the IC50 in assay [1] is 40.4 µg/mL (≈ 68.6 µM); in [2], 1.5 µg/mL (≈ 2.55 µM); in assay [3], 0.6 µg/mL (≈ 1.02 µM); in assay [4], above 25 µg/mL; in assay [5], 0.6 µg/mL (≈ 1.02 µM); in assay [6], 1.1 µg/mL (≈ 1.87 µM).

As for `CCOC12SN(c3ccc(S(C)(=O)=O)cc3Cl)N=C1c1cc(C)ccc1OC2(OCC)c1ccc(Cl)cc1` (racemic), the IC50 came out at 7.3 µg/mL (≈ 12.3 µM) in [1]; 11.5 µg/mL (≈ 19.4 µM) in assay [2]; 6 µg/mL (≈ 10.1 µM) in [3]; 2.5 µg/mL (≈ 4.21 µM) in assay [4]; 6 µg/mL (≈ 10.1 µM) in [5]; 10.3 µg/mL (≈ 17.4 µM) in assay [6].

With `CCOC12SN(c3ccc(NC(C)=O)cc3Cl)N=C1c1ccccc1OC2(OCC)c1ccc(Cl)cc1` (racemic), the IC50 in assay [1] came to 21.3 µg/mL (≈ 38.1 µM); in assay [2], 9.6 µg/mL (≈ 17.2 µM); in [3], 4.1 µg/mL (≈ 7.34 µM); in [4], 23.3 µg/mL (≈ 41.7 µM); in [5], 2.2 µg/mL (≈ 3.94 µM); in [6] it was 4.2 µg/mL (≈ 7.52 µM).

For `CCOC12SN(c3ccc([N+](=O)[O-])cc3Cl)N=C1c1c(OC)cc(OC)c(Cl)c1OC2(OCC)c1ccc(Cl)cc1` (racemic), the IC50 in assay [1] was above 50 µg/mL; in assay [2] it was above 50 µg/mL; in assay [3], 15.8 µg/mL (≈ 24.7 µM); in assay [4], above 25 µg/mL; in [5], 6.7 µg/mL (≈ 10.5 µM); in assay [6] it was above 50 µg/mL.

Consider `COc1cc(OC)c2c(c1Cl)OC(OC)(c1ccc(Cl)cc1)C1(OC)SN(c3ccc([N+](=O)[O-])cc3Cl)N=C21` (racemic), for which the IC50 in assay [1] was above 50 µg/mL; in [2], 5.7 µg/mL (≈ 9.3 µM); in [3], 2.9 µg/mL (≈ 4.73 µM); in [4] it was 5.5 µg/mL (≈ 8.97 µM); in assay [5], 3.2 µg/mL (≈ 5.22 µM); in [6], 5.4 µg/mL (≈ 8.81 µM).

As for `CCOC12SN(c3ccc([N+](=O)[O-])cc3Cl)N=C1c1c(OC)cc(OC)c(Cl)c1OC2(OCC)c1ccccc1Cl` (racemic), the concentration for half-maximal inhibition (IC50) is above 50 µg/mL in [1]; above 50 µg/mL in assay [2]; above 50 µg/mL in assay [3]; above 25 µg/mL in [4]; above 25 µg/mL in [5]; above 50 µg/mL in assay [6].

As for `O=P1(N(CCCl)CCCl)NCCCO1` (stereo not given) [CYCLOPHOSPHAMIDE ANHYDROUS], the Activity in [7] is 45.4%.

As to `CCOC12SN(c3ccc(NC(C)=O)cc3Cl)N=C1c1cc(C)ccc1OC2(OCC)c1ccc(Cl)cc1` (racemic), the IC50 in assay [1] came out at 10.5 µg/mL (≈ 18.3 µM); in [2] it was 4.1 µg/mL (≈ 7.16 µM); in [3], 2.4 µg/mL (≈ 4.19 µM); in [4], 19.8 µg/mL (≈ 34.6 µM); in assay [5], 1.3 µg/mL (≈ 2.27 µM); in [6], 2.5 µg/mL (≈ 4.37 µM).

Regarding `CCOC12SN(c3ccc(S(C)(=O)=O)cc3Cl)N=C1c1ccccc1OC2(OCC)c1ccc(Cl)cc1` (racemic), the IC50 in [1] is 10.3 µg/mL (≈ 17.8 µM); in assay [2] it was 5.9 µg/mL (≈ 10.2 µM); in [3], 3.1 µg/mL (≈ 5.35 µM); in [4] it was 4.1 µg/mL (≈ 7.07 µM); in assay [5] it was 2.8 µg/mL (≈ 4.83 µM); in assay [6], 4.9 µg/mL (≈ 8.46 µM). In addition, the Activity in [8] is 3.9%; in [9], 25.3%; in assay [10] it was 68.3%; in assay [11] it was 0.63 g. For the same compound, the inhibition in vivo at 80 mg/kg in assay [12] was 48.2%.

`CCOC12SN(c3ccc([N+](=O)[O-])cc3Cl)N=C1c1cc(C)ccc1OC2(OCC)c1cc(OC)c(OC)cc1Cl` (racemic): the IC50 in assay [1] is above 50 µg/mL; in [2] it was above 50 µg/mL; in [3] it was above 50 µg/mL; in assay [4], above 25 µg/mL; in assay [5], above 25 µg/mL; in assay [6], above 50 µg/mL.

Turning to `CCOC12SN(c3ccc([N+](=O)[O-])cc3Cl)N=C1c1ccccc1OC2(OCC)c1ccc(OC)cc1` (racemic), the IC50 in [1] was determined as 8.2 µg/mL (≈ 15.1 µM); in assay [2], 9.6 µg/mL (≈ 17.7 µM); in assay [3], 5.7 µg/mL (≈ 10.5 µM); in assay [4], 23.3 µg/mL (≈ 43 µM); in assay [5], 3.3 µg/mL (≈ 6.09 µM); in assay [6], 5.1 µg/mL (≈ 9.41 µM).

As to `CCOC12SN(c3ccc(S(C)(=O)=O)cc3Cl)N=C1c1ccccc1OC2(OCC)c1ccc(OC)cc1` (racemic), the concentration for half-maximal inhibition (IC50) in assay [1] was 23.5 µg/mL (≈ 40.9 µM); in assay [2], 5.9 µg/mL (≈ 10.3 µM); in [3] it was 3.5 µg/mL (≈ 6.09 µM); in assay [4], above 25 µg/mL; in assay [5], 1.8 µg/mL (≈ 3.13 µM); in [6], 3.3 µg/mL (≈ 5.74 µM).

Consider `CCOC12SN(c3ccc([N+](=O)[O-])cc3Cl)N=C1c1c(OC)cc(OC)c(Cl)c1OC2(OCC)c1ccc(OC)cc1` (racemic), for which the half-inhibitory concentration (IC50) in assay [1] is above 50 µg/mL; in assay [2], above 50 µg/mL; in [3], 19.2 µg/mL (≈ 30.2 µM); in [4] it was above 25 µg/mL; in [5], 23.2 µg/mL (≈ 36.4 µM); in assay [6] it was 17.7 µg/mL (≈ 27.8 µM).

For the compound `CCOC12SN(c3ccc([N+](=O)[O-])cc3Cl)N=C1c1cc(C)ccc1OC2(OCC)c1ccc(OC)cc1` (racemic), the IC50 in assay [1] is 21.8 µg/mL (≈ 39.2 µM); in assay [2] it was above 50 µg/mL; in [3], above 50 µg/mL; in assay [4] it was above 25 µg/mL; in assay [5] it was above 25 µg/mL; in assay [6], above 50 µg/mL.

`CCOC12SN(c3ccc([N+](=O)[O-])cc3Cl)N=C1c1ccccc1OC2(OCC)c1ccc(Cl)cc1` (racemic): the half-inhibitory concentration (IC50) stood at 11.8 µg/mL (≈ 21.6 µM) in assay [1]; 6.9 µg/mL (≈ 12.6 µM) in assay [2]; 4.1 µg/mL (≈ 7.5 µM) in assay [3]; 15 µg/mL (≈ 27.5 µM) in assay [4]; 2.2 µg/mL (≈ 4.03 µM) in [5]; 3.8 µg/mL (≈ 6.95 µM) in assay [6].

With `CCOC12SN(c3ccc([N+](=O)[O-])cc3Cl)N=C1c1cc(C)ccc1OC2(OCC)c1cc2c(cc1Cl)OCO2` (racemic), the IC50 in [1] was above 50 µg/mL; in assay [2], above 50 µg/mL; in assay [3], above 50 µg/mL; in assay [4] it was above 25 µg/mL; in assay [5], above 25 µg/mL; in assay [6], above 50 µg/mL.
